Results published in ChEMBL document CHEMBL3217512, “Indole/triazole conjugates are selective inhibitors and inducers of bacterial biofilms” (Medchemcomm, 2013).

Tests used:
Escherichia coli [1] = assay: Antimicrobial activity against Escherichia coli K-12 ER2718 assessed as effect on planktonic growth at PC75 after 2 to 24 hrs by colony count method; assay type: organism-based; details: in vivo
Acinetobacter baumannii [2] = assay: Antimicrobial activity against Acinetobacter baumannii 19606 assessed as effect on planktonic growth at PC25 after 2 to 24 hrs by colony count method; parameters: species or system ATCC 19606
Staphylococcus aureus [3] = assay: Inhibition of biofilm formation in methicillin-resistant Staphylococcus aureus BAA 44 at 150 uM after 24 hrs by crystal violet staining-based assay relative to control; assay type: functional; details: BAA 44, 24 h
Procedure, shortened: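 Static biofilm development in MRSA, read out by crystal violet staining against an untreated control. Initial screen at 150 μM. Inhibitors then went to dose-response, with IC50 taken as the concentration giving 50% inhibition of biofilm growth. Induction was judged at 50 μM: under 50% induction counted as "inducer", over 50% as "strong inducer".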

Staphylococcus aureus [4] = assay: Antimicrobial activity against methicillin-resistant Staphylococcus aureus BAA 44 assessed as effect on planktonic growth at IC50 after 2 to 24 hrs by colony count method; assay type: organism-based; details: in vivo
Escherichia coli [5] = assay: Antimicrobial activity against Escherichia coli K-12 ER2718 assessed as effect on planktonic growth at PC25 after 2 to 24 hrs by colony count method; assay type: organism-based
Escherichia coli [6] = assay: Antimicrobial activity against Escherichia coli K-12 ER2718 assessed as effect on planktonic growth at PC25 after 2 to 24 hrs; assay type: organism-based
Acinetobacter baumannii [7] = assay: Antimicrobial activity against Acinetobacter baumannii 19606 assessed as effect on planktonic growth at 50 uM after 2 to 24 hrs; parameters: species or system ATCC 19606
Procedure, shortened: (§1)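 Growth curve analysis of planktonic bacteria with each biofilm inducer at 50 μM, used to assess toxicity.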

Escherichia coli [8] = assay: Induction of biofilm formation in Escherichia coli K-12 ER2718 assessed as concentration required for 50% promotion of biofilm formation after 24 hrs by crystal violet staining-based assay; assay type: functional
Procedure, shortened: (§2)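 For strong inducers of E. coli biofilm, dose-response curves were run in the static crystal violet assay. PC25, PC50 and PC75 are the concentrations promoting biofilm formation by 25%, 50% and 75%.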

Escherichia coli [9] = assay: Antimicrobial activity against Escherichia coli K-12 ER2718 assessed as effect on planktonic growth at 50 uM after 2 to 24 hrs; assay type: organism-based; procedure, shortened: as §1
Acinetobacter baumannii [10] = assay: Antimicrobial activity against Acinetobacter baumannii 19606 assessed as effect on planktonic growth at PC75 after 2 to 24 hrs; parameters: species or system ATCC 19606
Acinetobacter baumannii [11] = assay: Antimicrobial activity against Acinetobacter baumannii 19606 assessed as effect on planktonic growth at PC75 after 2 to 24 hrs by colony count method; parameters: species or system ATCC 19606
Acinetobacter baumannii [12] = assay: Induction of biofilm formation in Acinetobacter baumannii 19606 at 50 uM after 24 hrs by crystal violet staining-based assay relative to control; assay type: functional, ATCC 19606 = CIP 70.34 = JCM 6841
Procedure, shortened: (§3)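 Static biofilm assay with compounds at 50 μM and crystal violet read-out, relative to an untreated control. Compounds increasing biofilm by less than 50% were called inducers, and by more than 50% strong inducers.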

Escherichia coli [13] = assay: Antimicrobial activity against Escherichia coli K-12 ER2718 assessed as effect on planktonic growth at PC50 after 2 to 24 hrs by colony count method; assay type: organism-based; details: in vivo
Staphylococcus aureus [14] = assay: Antimicrobial activity against Staphylococcus aureus 29213 assessed as effect on planktonic growth at IC50 after 2 to 24 hrs by colony count method; assay type: organism-based; details: in vivo
Staphylococcus aureus [15] = assay: Inhibition of biofilm formation in Staphylococcus aureus 29213 after 24 hrs by crystal violet staining-based assay; assay type: functional, organism-based; details: Staphylococcus aureus, 29213, 24 h
Procedure, shortened: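 Compounds active in the 150 μM screen were taken into dose-response studies under static conditions with a crystal violet read-out. IC50 is the concentration that inhibits 50% of biofilm growth relative to an untreated control.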

Escherichia coli [16] = assay: Induction of biofilm formation in Escherichia coli K-12 ER2718 at 50 uM after 24 hrs by crystal violet staining-based assay relative to control; assay type: functional; procedure, shortened: as §3
Escherichia coli [17] = assay: Antimicrobial activity against Escherichia coli K-12 ER2718 assessed as effect on planktonic growth at PC75 after 2 to 24 hrs; assay type: organism-based; details: in vivo
Acinetobacter baumannii [18] = assay: Antimicrobial activity against Acinetobacter baumannii 19606 assessed as effect on planktonic growth at PC25 after 2 to 24 hrs; parameters: species or system ATCC 19606
Acinetobacter baumannii [19] = assay: Antimicrobial activity against Acinetobacter baumannii 19606 assessed as effect on planktonic growth at PC50 after 2 to 24 hrs; parameters: species or system ATCC 19606
Escherichia coli [20] = assay: Induction of biofilm formation in Escherichia coli K-12 ER2718 assessed as concentration required for 25% promotion of biofilm formation after 24 hrs by crystal violet staining-based assay; assay type: functional; procedure, shortened: as §2
Escherichia coli [21] = assay: Induction of biofilm formation in Escherichia coli K-12 ER2718 assessed as concentration required for 75% promotion of biofilm formation after 24 hrs by crystal violet staining-based assay; assay type: functional; procedure, shortened: as §2
Acinetobacter baumannii [22] = assay: Antimicrobial activity against Acinetobacter baumannii 19606 assessed as effect on planktonic growth at IC50 after 2 to 24 hrs; parameters: species or system ATCC 19606
Acinetobacter baumannii [23] = assay: Antimicrobial activity against Acinetobacter baumannii 19606 assessed as effect on planktonic growth at IC50 after 2 to 24 hrs by colony count method; parameters: species or system ATCC 19606
Escherichia coli [24] = assay: Antimicrobial activity against Escherichia coli K-12 ER2718 assessed as effect on planktonic growth at IC50 after 2 to 24 hrs by colony count method; assay type: organism-based
Escherichia coli [25] = assay: Antimicrobial activity against Escherichia coli K-12 ER2718 assessed as effect on planktonic growth at PC50 after 2 to 24 hrs; assay type: organism-based
Staphylococcus aureus [26] = assay: Antimicrobial activity against Staphylococcus aureus 29213 assessed as effect on planktonic growth at IC50 after 2 to 24 hrs; assay type: organism-based; details: in vivo
Acinetobacter baumannii [27] = assay: Antimicrobial activity against Acinetobacter baumannii 19606 assessed as effect on planktonic growth at PC50 after 2 to 24 hrs by colony count method; parameters: species or system ATCC 19606
Escherichia coli [28] = assay: Antimicrobial activity against Escherichia coli K-12 ER2718 assessed as effect on planktonic growth at IC50 after 2 to 24 hrs; assay type: organism-based
Staphylococcus aureus [29] = assay: Antimicrobial activity against methicillin-resistant Staphylococcus aureus BAA 44 assessed as effect on planktonic growth at IC50 after 2 to 24 hrs; assay type: organism-based; details: in vivo
Staphylococcus aureus [30] = assay: Inhibition of biofilm formation in Staphylococcus aureus 29213 at 150 uM after 24 hrs by crystal violet staining-based assay relative to control; assay type: functional; details: Staphylococcus aureus, 29213, 24 h
Acinetobacter baumannii [31] = assay: Inhibition of biofilm formation in Acinetobacter baumannii 19606 at 150 uM after 24 hrs by crystal violet staining-based assay relative to control; assay type: functional; details: ATCC 19606 = CIP 70.34 = JCM 6841, 24 h

| Structure (SMILES) | Activity (Escherichia coli [1]) | inhibition at 150 µM (Staphylococcus aureus [3]) | Activity (Staphylococcus aureus [4]) | Activity (Escherichia coli [5]) | Activity (Escherichia coli [6]) | Activity (Escherichia coli [8]) | Activity (Escherichia coli [9]) | Activity (Escherichia coli [13]) | Activity (Staphylococcus aureus [14]) | Activity (Escherichia coli [16]) | Activity (Escherichia coli [17]) | Activity (Escherichia coli [20]) | Activity (Escherichia coli [21]) | Activity (Acinetobacter baumannii [22]) | Activity (Acinetobacter baumannii [23]) | Activity (Escherichia coli [24]) | Activity (Escherichia coli [25]) | Activity (Staphylococcus aureus [26]) | Activity (Escherichia coli [28]) | Activity (Staphylococcus aureus [29]) | other results |
| --- | --- | --- | --- | --- | --- | --- | --- | --- | --- | --- | --- | --- | --- | --- | --- | --- | --- | --- | --- | --- | --- |
| CCCCCCCc1ccc(C(=O)NCCn2cc(Cc3csc4ccccc34)nn2)cc1 | Non-toxic | < 5% | Non-toxic | Non-toxic | Non-toxic | 56.3 µM | Non-toxic | Non-toxic | Non-toxic | >50% | Non-toxic | 22.2 µM | 93.8 µM | Non-toxic | Non-toxic | Non-toxic | Non-toxic | Non-toxic | Non-toxic | Non-toxic | Activity (Acinetobacter baumannii [2]): Non-toxic; Activity (Acinetobacter baumannii [7]): Non-toxic; Activity (Acinetobacter baumannii [10]): Non-toxic; Activity (Acinetobacter baumannii [11]): Non-toxic; Activity (Acinetobacter baumannii [12]): <50%; IC50 (Staphylococcus aureus [15]): 83 µM; Activity (Acinetobacter baumannii [18]): Non-toxic; Activity (Acinetobacter baumannii [19]): Non-toxic; Activity (Acinetobacter baumannii [27]): Non-toxic |
| CCCCCc1ccc(C(=O)NCCn2cc(Cc3csc4ccccc34)nn2)cc1 | Non-toxic | < 5% | Non-toxic | Non-toxic | Non-toxic | 99.8 µM | Non-toxic | Non-toxic | Non-toxic | >50% | Non-toxic | 26.7 µM | 151.9 µM | Non-toxic | Non-toxic | Non-toxic | Non-toxic | Non-toxic | Non-toxic | Non-toxic | inhibition at 150 µM (Staphylococcus aureus [30]): < 5%; inhibition at 150 µM (Acinetobacter baumannii [31]): < 5% |
| CCCCCCCc1ccc(C(=O)NCCn2cc(Cc3c[nH]c4ccccc34)nn2)cc1 | Non-toxic | < 5% | Non-toxic | Non-toxic | Non-toxic | 80.7 µM | Non-toxic | Non-toxic | Non-toxic | >50% | Non-toxic | 50.5 µM | 119.7 µM | Non-toxic | Non-toxic | Non-toxic | Non-toxic | Non-toxic | Non-toxic | Non-toxic | IC50 (Staphylococcus aureus [15]): 175 µM; inhibition at 150 µM (Acinetobacter baumannii [31]): 30% |
